The source made the active and inactive calls.
How the values were obtained:
[1] = system: Mel-Ab; test: Cytotoxicity against mouse Mel-Ab cells at 1 to 100 uM after 24 hrs by crystal violet assay; format: functional, cell-based
Procedure, shortened: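 Mel-Ab (spontaneously immortalized mouse melanocytes; DMEM, 10% FBS, 100 nM TPA, 1 nM CT, 37 °C, 5% CO2) exposed 24 h to 1, 10, 50, 100 µM. Crystal violet staining (0.1% in 10% ethanol, 5 min, room temperature), four water rinses, dye extracted with 95% ethanol, absorbance read at 590 nm.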

[2] = system: Mel-Ab; test: Inhibition of melanin synthesis in mouse Mel-Ab cells assessed as reduction in melanin synthesis at 1 to 100 uM after 4 hrs by phase-contrast microscopy; format: functional, cell-based; conditions: in the assay text read “4 days” for “4 hrs”
Procedure, shortened: (§1)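 Mel-Ab melanocytes in TPA/CT-supplemented DMEM given 1–100 µM for four days. Cells photographed under phase contrast. Pellets then dissolved in 1 N NaOH, 100 °C, 30 min, spun 16000g for 20 min, supernatant OD read at 400 nm. Mean ± SD of three replicate experiments, compared with untreated control.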

[3] = system: Mel-Ab; test: Inhibition of melanin synthesis in mouse Mel-Ab cells assessed as in melanin content after 4 hrs by ELISA; format: functional, cell-based; conditions: in the assay text read “4 days” for “4 hrs”; procedure, shortened: as §1
[4] = system: Mel-Ab; test: Induction of ERK activity in 24 hrs serum starved mouse Mel-Ab cells at 50 uM by Western blot analysis; format: cell-based
Procedure, shortened: (§2)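 Mel-Ab cells serum-starved 24 h, then given 50 µM for the indicated times up to 360 min. Whole-cell lysates run at 10 µg protein per lane by SDS-PAGE and blotted on PVDF. Probed with 1:1000 antibodies to phospho-ERK, phospho-Akt, MITF and tyrosinase; actin served as loading control.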

[5] = target: T1, Microphthalmia-associated transcription factor (Mus musculus) (UniProt Q08874); test: Down regulation of MITF activity in 24 hrs serum starved mouse Mel-Ab cells at 50 uM measured after 60 to 360 mins by Western blot analysis; format: cell-based; procedure, shortened: as §2
T1 sequence (whole entry): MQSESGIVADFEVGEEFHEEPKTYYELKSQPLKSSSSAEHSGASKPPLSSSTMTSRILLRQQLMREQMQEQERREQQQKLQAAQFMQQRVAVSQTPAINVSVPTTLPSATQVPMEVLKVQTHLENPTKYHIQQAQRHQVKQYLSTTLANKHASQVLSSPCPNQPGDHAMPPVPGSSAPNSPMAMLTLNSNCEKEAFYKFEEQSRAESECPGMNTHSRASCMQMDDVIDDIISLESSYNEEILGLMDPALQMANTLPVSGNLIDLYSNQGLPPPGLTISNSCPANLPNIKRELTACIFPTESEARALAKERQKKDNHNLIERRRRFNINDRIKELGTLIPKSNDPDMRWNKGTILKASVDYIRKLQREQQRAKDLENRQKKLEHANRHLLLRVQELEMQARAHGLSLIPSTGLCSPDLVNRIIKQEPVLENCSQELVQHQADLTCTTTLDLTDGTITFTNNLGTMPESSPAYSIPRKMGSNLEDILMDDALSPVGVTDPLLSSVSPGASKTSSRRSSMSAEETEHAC

[6] = system: Mel-Ab; test: Reduction of MITF level in 24 hrs serum starved mouse Mel-Ab cells at 50 uM measured after 24 to 72 mins by Western blot analysis; format: functional; conditions: in the assay text read “24 to 72 hrs” for “24 to 72 mins”
Procedure, shortened: (§3)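 Mel-Ab cells cultured 24–72 h with 50 µM. Whole-cell lysates (10 µg protein/lane) analysed by Western blot for MITF and tyrosinase, with actin as loading control.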

[7] = system: Mel-Ab; test: Reduction of tyrosinase protein level in 24 hrs serum starved mouse Mel-Ab cells at 50 uM measured after 24 to 72 mins by Western blot analysis; format: functional; conditions: in the assay text read “24 to 72 hrs” for “24 to 72 mins”; procedure, shortened: as §3
[8] = Inhibition of melanin synthesis in mouse Mel-Ab cells assessed as reduction in melanin synthesis at 50 uM after 4 hrs by phase-contrast microscopy in presence of PD-98059 ERK pathway inhibitor; format: functional, cell-based; conditions: in the assay text read “4 days” for “4 hrs”
Procedure, shortened: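 Mel-Ab cells pretreated 1 h with 20 µM PD98059, then cultured four days with 50 µM compound. Phase-contrast photography, then melanin read as OD 400 nm after dissolving pellets in 1 N NaOH at 100 °C. Triplicate determinations, mean ± SD.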

[9] = system: Mel-Ab; test: Reduction of MITF level in 24 hrs serum starved mouse Mel-Ab cells […] measured after 3 hrs followed by MG132 proteasome inhibitor for 1 hr by Western blot analysis; format: functional
Procedure, shortened: (§4)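 After serum starvation, Mel-Ab cells pretreated 1 h with 25 µg/mL cycloheximide, then 1 h with 25 µM MG132 and/or 100 µM chloroquine, then 3 h with 50 µM compound. MITF detected by Western blot of whole-cell lysates.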

[10] = system: Mel-Ab; test: Reduction of MITF level in 24 hrs serum starved mouse Mel-Ab cells […] measured after 3 hrs followed by chloroquine lysosomal proteolysis inhibitor for 1 hr by Western blot analysis; format: functional; procedure, shortened: as §4
[11] = system: Mel-Ab; test: Reduction of MITF level in 24 hrs serum starved mouse Mel-Ab cells at 25 ug/ml measured after 3 hrs followed by MG132/chloroquine for 1 hr by Western blot analysis; format: functional; conditions: 50 uM, in the assay text read “50 uM” for “25 ug/ml”; procedure, shortened: as §4
[12] = system: Mel-Ab; test: Induction of ERK activity in 24 hrs serum starved mouse Mel-Ab cells at 50 uM by Western blot analysis in presence of PD-98059; format: cell-based
[13] = target: T2, Tyrosinase (Mus musculus) (UniProt P11344); test: Inhibition of tyrosinase activity in mouse Mel-Ab cells assessed as inhibition of melanogenesis at 1 to 100 uM by ELISA
T2 sequence (whole entry): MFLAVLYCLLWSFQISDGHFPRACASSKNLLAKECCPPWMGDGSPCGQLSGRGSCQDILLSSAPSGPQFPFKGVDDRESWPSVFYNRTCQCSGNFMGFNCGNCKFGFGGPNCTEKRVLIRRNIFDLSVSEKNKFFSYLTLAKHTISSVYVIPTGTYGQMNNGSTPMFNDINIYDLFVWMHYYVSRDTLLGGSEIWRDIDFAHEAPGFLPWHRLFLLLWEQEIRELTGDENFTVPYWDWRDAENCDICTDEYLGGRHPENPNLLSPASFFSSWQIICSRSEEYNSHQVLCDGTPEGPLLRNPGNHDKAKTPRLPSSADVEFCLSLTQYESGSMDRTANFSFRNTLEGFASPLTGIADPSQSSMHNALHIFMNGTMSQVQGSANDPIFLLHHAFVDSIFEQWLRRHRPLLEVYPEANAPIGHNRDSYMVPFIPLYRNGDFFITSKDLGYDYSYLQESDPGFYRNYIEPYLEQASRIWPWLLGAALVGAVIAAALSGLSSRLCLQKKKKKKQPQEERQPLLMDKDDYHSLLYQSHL

[14] = system: Mel-Ab; test: Reduction of MITF level in 24 hrs serum starved mouse Mel-Ab cells at 50 uM measured after 3 hrs by Western blot analysis in presence of PD-98059

Measured: Activity

CC1(C)Oc2cc3oc(=O)ccc3cc2C[C@@H]1OC(=O)/C=C/c1ccccc1
inactive: [1] | [8] | [9] | [10] | [12] | [14]
active: [2] | [3] Dose-dependent effect | [4] | [5] | [6] | [7] | [11] | [13]

— ChEMBL document CHEMBL1158586, “Hypopigmentary action of dihydropyranocoumarin D2, a decursin derivative, as a MITF-degrading agent” (J Nat Prod, 2010)
